ChEMBL document CHEMBL1782040, “Exceptionally fast uptake and metabolism of cyanidin 3-glucoside by rat kidneys and liver” (J Nat Prod, 2011)

Legend:
Nucleic Acid [1] = experiment: Ratio of drug uptake in bile to liver in Wistar rat assessed as peonidin 3-glucoside level at 0.67 umol, iv after 15 mins by mass spectrometry analysis; assay type: ADME, organism-based; settings: in vivo, 0.25 h
Liver [2] = experiment: Drug uptake in Wistar rat liver assessed as peonidin 3-glucoside level at 0.67 umol, iv after 15 mins by mass spectrometry analysis; assay type: ADME, organism-based; settings: in vivo, 0.25 h
Procedure, shortened: (§1)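 Fasting, anaesthetized rats received cyanidin 3-glucoside in saline into the iliac vein (0.67 μmol) and were killed at 15 s, 1, 5 or 15 min. Liver homogenates were methanol-extracted, cleaned up by SPE and quantified by LC-MS/MS.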

Liver [3] = experiment: Drug uptake in Wistar rat liver assessed as peonidin 3-glucoside level at 0.67 umol, iv after 5 mins by mass spectrometry analysis; assay type: ADME, organism-based; settings: in vivo, read-out: Drug uptake; procedure, shortened: as §1
Kidney [4] = experiment: Drug uptake in Wistar rat kidney assessed as peonidin 3-glucoside level at 0.67 umol, iv after 15 mins by mass spectrometry analysis; assay type: ADME, organism-based; settings: in vivo, 0.25 h, read-out: Drug uptake
Procedure, shortened: (§2)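 Cyanidin 3-glucoside in saline was given as one iliac-vein injection (0.67 μmol) to fasting, anaesthetized rats, which were killed at 15 s, 1, 5 or 15 min. Kidneys were homogenized, extracted in methanol, cleaned up by SPE and analysed by LC-MS/MS.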

Kidney [5] = experiment: Drug uptake in Wistar rat kidney assessed as peonidin 3-glucoside level at 0.67 umol, iv after 1 min by mass spectrometry analysis; assay type: ADME, organism-based; settings: in vivo, read-out: Drug uptake; procedure, shortened: as §2
Liver [6] = experiment: Drug uptake in Wistar rat liver assessed as peonidin 3-glucoside level by assuming liver mass was 7 grams at 0.67 umol, iv after 0.25 mins by mass spectrometry analysis; assay type: ADME, organism-based; settings: in vivo, 15 s; procedure, shortened: as §1
Nucleic Acid [7] = experiment: Ratio of drug uptake in urine to kidney in Wistar rat assessed as peonidin 3-glucoside level at 0.67 umol, iv after 15 mins by mass spectrometry analysis; assay type: ADME, organism-based; settings: in vivo, 0.25 h
[8] = Drug uptake in Wistar rat bile assessed as peonidin 3-glucoside level at 0.67 umol, iv after 15 mins by mass spectrometry analysis; assay type: ADME, organism-based; settings: in vivo, 0.25 h, read-out: Drug uptake
Procedure, shortened: (§3)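 Cyanidin 3-glucoside in saline was injected into the iliac vein of fasting, anaesthetized rats (0.67 μmol; 76 μM in plasma). Urine and bile were collected to 15 min, and their volumes were measured. Anthocyanin levels were measured by LC-MS and corrected for recovery from spiked standards. Amounts are given per collected volume (n = 9 urine, n = 4 bile).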

Kidney [9] = experiment: Drug uptake in Wistar rat kidney assessed as peonidin 3-glucoside level by assuming kidney mass was 2.4 gram at 0.67 umol, iv after 5 mins by mass spectrometry analysis; assay type: ADME, organism-based; settings: in vivo; procedure, shortened: as §2
Kidney [10] = experiment: Drug uptake in Wistar rat kidney assessed as peonidin 3-glucoside level at 0.67 umol, iv after 0.25 mins by mass spectrometry analysis; assay type: ADME, organism-based; settings: in vivo, 15 s, read-out: Drug uptake; procedure, shortened: as §2
[11] = Drug uptake in Wistar rat urine assessed as peonidin 3-glucoside level at 0.67 umol, iv after 15 mins by mass spectrometry analysis; assay type: ADME, organism-based; settings: in vivo, 0.25 h, read-out: Drug uptake
Procedure, shortened: (§4)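 Fasted, anaesthetized rats received the anthocyanin in saline as a 0.67 μmol iliac-vein bolus (76 μM in plasma). They were sacrificed at 15 s, 1, 5 or 15 min, and plasma, kidneys, liver, urine and bile were collected. Anthocyanins were methanol-extracted, SPE-cleaned and quantified by MS (tandem MS for trace metabolites), then corrected for recovery measured on spiked blood, homogenates and urine. Amounts assume 8.8 mL plasma, 2.4 g kidney and 7.0 g liver, with urine and bile volumes measured.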

Kidney [12] = experiment: Drug uptake in Wistar rat kidney assessed as peonidin 3-glucoside level at 0.67 umol, iv after 5 mins by mass spectrometry analysis; assay type: ADME, organism-based; settings: in vivo, read-out: Drug uptake; procedure, shortened: as §2
[13] = Drug uptake in Wistar rat urine assessed as peonidin 3-glucoside level by assuming plasma volume was 8.8 mL at 0.67 umol, iv after 15 mins by mass spectrometry analysis; assay type: ADME, organism-based; settings: in vivo, 0.25 h; procedure, shortened: as §4
Liver [14] = experiment: Drug uptake in Wistar rat liver assessed as peonidin 3-glucoside level at 0.67 umol, iv after 1 min by mass spectrometry analysis; assay type: ADME, organism-based; settings: in vivo; procedure, shortened: as §1
[15] = Drug excretion in Wistar rat bile assessed as peonidin 3-glucoside level at 0.67 umol, iv after 15 mins by mass spectrometry analysis; assay type: ADME, organism-based; settings: in vivo, 0.25 h; procedure, shortened: as §3
Plasma [16] = experiment: Drug uptake in Wistar rat plasma assessed as peonidin 3-glucoside level at 0.67 umol, iv after 0.25 mins by mass spectrometry analysis; assay type: ADME, organism-based; settings: in vivo, 15 s; procedure, shortened: as §4
Plasma [17] = experiment: Drug uptake in Wistar rat plasma assessed as peonidin 3-glucoside level at 0.67 umol, iv after 1 min by mass spectrometry analysis; assay type: ADME, organism-based; settings: in vivo; procedure, shortened: as §4
Kidney [18] = experiment: Drug uptake in Wistar rat kidney assessed as peonidin 3-glucoside level by assuming kidney mass was 2.4 gram at 0.67 umol, iv after 1 min by mass spectrometry analysis; assay type: ADME, organism-based; settings: in vivo; procedure, shortened: as §2
[19] = Drug uptake in Wistar rat bile assessed as peonidin 3-glucoside level by assuming plasma volume was 8.8 mL at 0.67 umol, iv after 15 mins by mass spectrometry analysis; assay type: ADME, organism-based; settings: in vivo, 0.25 h
Kidney [20] = experiment: Drug uptake in Wistar rat kidney assessed as peonidin 3-glucoside level by assuming kidney mass was 2.4 gram at 0.67 umol, iv after 15 mins by mass spectrometry analysis; assay type: ADME, organism-based; settings: in vivo, 0.25 h; procedure, shortened: as §2
Kidney [21] = experiment: Drug uptake in Wistar rat kidney assessed as peonidin 3-glucoside level by assuming kidney mass was 2.4 gram at 0.67 umol, iv after 0.25 mins by mass spectrometry analysis; assay type: ADME, organism-based; settings: in vivo, 15 s; procedure, shortened: as §2
Liver [22] = experiment: Drug uptake in Wistar rat liver assessed as peonidin 3-glucoside level at 0.67 umol, iv after 0.25 mins by mass spectrometry analysis; assay type: ADME, organism-based; settings: in vivo, 15 s; procedure, shortened: as §1
Liver [23] = experiment: Drug uptake in Wistar rat liver assessed as peonidin 3-glucoside level by assuming liver mass was 7 grams at 0.67 umol, iv after 5 mins by mass spectrometry analysis; assay type: ADME, organism-based; settings: in vivo; procedure, shortened: as §1
Liver [24] = experiment: Drug uptake in Wistar rat liver assessed as peonidin 3-glucoside level by assuming liver mass was 7 grams at 0.67 umol, iv after 1 min by mass spectrometry analysis; assay type: ADME, organism-based; settings: in vivo; procedure, shortened: as §1
Plasma [25] = experiment: Drug uptake in Wistar rat plasma assessed as peonidin 3-glucoside level at 0.67 umol, iv after 15 mins by mass spectrometry analysis; assay type: ADME, organism-based; settings: in vivo, 0.25 h; procedure, shortened: as §4
Liver [26] = experiment: Drug uptake in Wistar rat liver assessed as peonidin 3-glucoside level by assuming liver mass was 7 grams at 0.67 umol, iv after 15 mins by mass spectrometry analysis; assay type: ADME, organism-based; settings: in vivo, 0.25 h; procedure, shortened: as §1
[27] = Drug excretion in Wistar rat urine assessed as peonidin 3-glucoside level at 0.67 umol, iv after 15 mins by mass spectrometry analysis; assay type: ADME, organism-based; settings: in vivo, 0.25 h; procedure, shortened: as §3
Kidney [28] = experiment: Drug uptake in Wistar rat kidney assessed as petunidin 3-glucoside level at 0.67 umol, iv after 15 mins by tandem mass spectrometry; assay type: ADME, organism-based; settings: in vivo, 0.25 h, read-out: Drug uptake; procedure, shortened: as §2
Plasma [29] = experiment: Drug uptake in Wistar rat plasma assessed as petunidin 3-glucoside level at 0.67 umol, iv after 0.25 mins by tandem mass spectrometry; assay type: ADME, organism-based; settings: in vivo, 15 s; procedure, shortened: as §4
Plasma [30] = experiment: Drug uptake in Wistar rat plasma assessed as petunidin 3-glucoside level at 0.67 umol, iv after 1 min by tandem mass spectrometry; assay type: ADME, organism-based; settings: in vivo; procedure, shortened: as §4
Kidney [31] = experiment: Drug uptake in Wistar rat kidney assessed as petunidin 3-glucoside level at 0.67 umol, iv after 5 mins by tandem mass spectrometry; assay type: ADME, organism-based; settings: in vivo, read-out: Drug uptake
Kidney [32] = experiment: Drug uptake in Wistar rat kidney assessed as petunidin 3-glucoside level by assuming kidney mass was 2.4 gram at 0.67 umol, iv after 5 mins by tandem mass spectrometry; assay type: ADME, organism-based; settings: in vivo; procedure, shortened: as §2
[33] = Ratio of drug uptake in urine to kidney in Wistar rat assessed as petunidin 3-glucoside level at 0.67 umol, iv after 15 mins by mass spectrometry analysis; settings: in vivo, 0.25 h
[34] = Drug excretion in Wistar rat urine assessed as petunidin 3-glucoside level at 0.67 umol, iv after 15 mins by mass spectrometry analysis; assay type: ADME, organism-based; settings: in vivo, 0.25 h
Kidney [35] = experiment: Drug uptake in Wistar rat kidney assessed as petunidin 3-glucoside level by assuming kidney mass was 2.4 gram at 0.67 umol, iv after 15 mins by tandem mass spectrometry; assay type: ADME, organism-based; settings: in vivo, 0.25 h; procedure, shortened: as §2

Q: Which Ratio (Nucleic Acid [1]) does the source give for COc1cc(-c2[o+]c3cc(O)cc(O)c3cc2O[C@@H]2O[C@H](CO)[C@@H](O)[C@H](O)[C@H]2O)ccc1O here?
A: 86.5

Q: And the Drug uptake (Liver [2])?
A: 4.6 µM

Q: What about the concentration (Liver [3]) of the same compound?
A: 4.9 µM

Q: What about the concentration (Kidney [4]) of the same compound?
A: 20.5 µM

Q: And the concentration (Kidney [5])?
A: 41.5 µM

Q: And the Drug uptake (Liver [6])?
A: 41.1 nmol

Q: And the Ratio (Nucleic Acid [7])?
A: 34.5

Q: And the concentration [8]?
A: 398 µM

Q: What about the Drug uptake (Kidney [9]) of the same compound?
A: 38.8 nmol

Q: What about the concentration (Kidney [10]) of the same compound?
A: 19.2 µM

Q: What about the concentration [11] of the same compound?
A: 707 µM

Q: And the concentration (Kidney [12])?
A: 16.1 µM

Q: And the Drug uptake [13]?
A: 98.7 nmol

Q: And the Drug uptake (Liver [14])?
A: 11.5 µM

Q: What about the Activity [15] of the same compound?
A: 8.8%

Q: What about the concentration (Plasma [16]) of the same compound?
A: 1200 nM

Q: What about the concentration (Plasma [17]) of the same compound?
A: 500 nM

Q: What about the Drug uptake (Kidney [18]) of the same compound?
A: 99.5 nmol

Q: What about the Drug uptake [19] of the same compound?
A: 58.5 nmol

Q: And the Drug uptake (Kidney [20])?
A: 49.2 nmol

Q: What about the Drug uptake (Kidney [21]) of the same compound?
A: 46 nmol

Q: And the Drug uptake (Liver [22])?
A: 5.9 µM

Q: What about the Drug uptake (Liver [23]) of the same compound?
A: 34.5 nmol

Q: And the Drug uptake (Liver [24])?
A: 80.4 nmol

Q: What about the concentration (Plasma [25]) of the same compound?
A: 600 nM

Q: And the Drug uptake (Liver [26])?
A: 31.9 nmol

Q: And the Activity [27]?
A: 14.7%

Q: With COc1cc(-c2[o+]c3cc(O)cc(O)c3cc2O[C@@H]2O[C@H](CO)[C@@H](O)[C@H](O)[C@H]2O)cc(O)c1O as the compound, how does the concentration (Kidney [28]) read?
A: 966 nM

Q: And the concentration (Plasma [29])?
A: 2 nM

Q: What about the concentration (Plasma [30]) of the same compound?
A: 2 nM

Q: What about the concentration (Kidney [31]) of the same compound?
A: 879 nM

Q: And the Drug uptake (Kidney [32])?
A: 2210 pmol

Q: And the Ratio [33]?
A: 4.5

Q: And the Activity [34]?
A: 0.1%

Q: What about the Drug uptake (Kidney [35]) of the same compound?
A: 2317 pmol
